High-throughput results from PubChem.
In the library only some 1.9% were active in any assay of this set; here they are far more common.
proCasp3 act: procaspase-3 (human) activation. P42574. recombinant procaspase-3 D3A, Ac-DEVD-pNA absorbance 405 nm. activation, % at 8.5 µM. 330,000 compounds, 0.11% hits. AID 463141;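 active means activation above the mean of all tested compounds plus 3 SD, cut at about 21% in these data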;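 further: 0% = DMSO alone and 100% = DMSO wells spiked with extra 5 µM PC-3 D3A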
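Assay system – Procaspase-3 D3A mutant · Benchmarks – DMSO low control, extra-enzyme high control · Technique – 405 nm absorbance of p-nitroaniline, reads at 0 and 120 min · Doses – 8.5 µM nominal · Measure – % activation between DMSO and enzyme-spiked controls · Also added – Ac-DEVD-pNA chromogenic peptide substrate · Schedule – 1 h compound preincubation, 2 h substrate hydrolysis at 25 °C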
PLC-gamma1 inh: blocks human PLC-gamma1 enzyme activity; P19174; purified PLC-gamma1, fluorogenic substrate, fluorescence; inhibition, % at 12.2 µM; 370,000 compounds, 0.84% hits
PLC-beta3 inh: PLC-beta3 (human) inhibition, primary screen; inhibition, % at 12.2 µM; Purified PLC-beta3, fluorogenic substrate, fluorescence; 370,000 compounds, 0.18% hits; AID 720704; Q01970; in the data active means inhibition above about 11%;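 further: 0% = median of compound wells on plate and 100% = full blocker control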
Target sequence (Q01970 whole entry, looked up): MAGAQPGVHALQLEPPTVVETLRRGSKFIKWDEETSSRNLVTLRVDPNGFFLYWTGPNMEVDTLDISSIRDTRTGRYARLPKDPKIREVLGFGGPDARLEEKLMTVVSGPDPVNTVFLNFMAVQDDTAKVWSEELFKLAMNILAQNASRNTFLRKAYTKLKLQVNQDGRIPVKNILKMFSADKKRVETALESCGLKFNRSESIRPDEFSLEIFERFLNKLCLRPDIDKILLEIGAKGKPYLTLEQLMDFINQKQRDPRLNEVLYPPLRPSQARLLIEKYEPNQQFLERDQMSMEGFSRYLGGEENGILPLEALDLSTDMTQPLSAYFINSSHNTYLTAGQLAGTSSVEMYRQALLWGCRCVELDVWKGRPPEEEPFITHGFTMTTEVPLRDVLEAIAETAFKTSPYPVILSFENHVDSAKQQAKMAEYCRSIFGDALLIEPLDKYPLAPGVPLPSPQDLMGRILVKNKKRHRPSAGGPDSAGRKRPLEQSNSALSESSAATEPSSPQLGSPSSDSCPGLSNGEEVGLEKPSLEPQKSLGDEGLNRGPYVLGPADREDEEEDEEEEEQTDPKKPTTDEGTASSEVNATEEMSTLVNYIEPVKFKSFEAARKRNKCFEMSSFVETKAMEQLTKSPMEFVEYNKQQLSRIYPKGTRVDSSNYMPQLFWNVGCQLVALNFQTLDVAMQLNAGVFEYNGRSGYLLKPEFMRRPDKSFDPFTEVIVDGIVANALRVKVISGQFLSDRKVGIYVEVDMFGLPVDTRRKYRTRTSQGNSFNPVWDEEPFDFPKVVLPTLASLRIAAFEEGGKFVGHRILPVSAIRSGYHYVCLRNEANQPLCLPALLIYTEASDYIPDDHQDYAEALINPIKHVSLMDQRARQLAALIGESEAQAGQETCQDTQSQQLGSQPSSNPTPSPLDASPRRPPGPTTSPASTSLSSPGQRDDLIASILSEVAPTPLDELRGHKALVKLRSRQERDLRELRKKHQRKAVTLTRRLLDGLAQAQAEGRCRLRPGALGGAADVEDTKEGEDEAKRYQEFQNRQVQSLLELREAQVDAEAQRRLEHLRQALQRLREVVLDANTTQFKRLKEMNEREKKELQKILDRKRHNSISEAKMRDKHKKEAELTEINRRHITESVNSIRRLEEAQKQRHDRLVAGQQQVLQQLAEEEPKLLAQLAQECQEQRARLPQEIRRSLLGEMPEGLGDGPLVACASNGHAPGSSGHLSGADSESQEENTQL
Arrestin-AP2 inh: blocks beta-arrestin peptide binding to AP2 adaptin; FITC-arrestin peptide / GST-AP2 beads, flow cytometry; AP2 beta2 appendage carries R879A mutation; inhibition, % at 10 µM; 340,000 compounds, 0.31% hits;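 active means inhibition above a set limit, near 3 SD of compounds lacking own fluorescence, cut at about 54% in these data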;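 further: plate controls were DMSO wells for no effect and 5 µM unlabelled arrestin peptide for full effect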
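System: GST-tagged AP2 beta2-adaptin appendage (R879A) on 4 µm glutathione beads / Reagent: FITC-arrestin peptide, 50 nM / Detection: HyperCyt-sampled flow cytometry, FL1 channel, ex 488/em 535 nm / Timing: 12 min plus 1 h, RT / Buffer or medium: PBS plus Tween 20 (0.05%) and BSA (0.1%)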
HGIII-sPLA2 inh: Blocks human group III sPLA2 activity. Q9NZ20. QFRET BODIPY PC-A2 liposome hydrolysis, fluorescence. inhibition, % at 12.2 µM. 370,000 compounds, 0.56% hits;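 active means inhibition above mean plus 3 SD of compounds lying within the high and low control bounds, cut at about 19% in these data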;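 further: 0% = median of test compound wells and 100% = no enzyme DMSO wells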
proCasp7 act: activates human procaspase-7, counter-screen for procaspase-3 activators; P55210; recombinant procaspase-7, Ac-DEVD-pNA absorbance 405 nm; D23A/D198A/D206A triple mutant, cannot self-cleave; scale: DMSO 0, 5 µM enzyme 100; activation, % at 8.5 µM; 330,000 compounds, 0.093% hits;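 active means percent activation above the screen-wide mean plus 3 SD, cut at about 25% in these data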
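Test system: Procaspase-7 triple mutant (PC-7 D3A). Also added: Ac-DEVD-pNA substrate, 400 µM as added. Schedule: 1 h enzyme–compound preincubation and 2 h substrate reaction, both 25 °C. Signal: p-Nitroaniline absorbance at 405 nm, read at 0 and 120 min. Control set: low DMSO alone, high DMSO plus 5 µM PC-7.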
PLCg1 ctr: counter-screen for PLC-beta3 inhibitors: inhibitors of human PLC-gamma1; shares compounds with PLC-gamma1 inh; inhibition, % at 12.3 µM; purified PLC-gamma1, fluorogenic substrate, fluorescence; 3,300 compounds, 3.1% hits; AID 743258
PLCb3 confirm: confirmation of human PLC-beta3 inhibitors; 3,300 compounds, 1% hits; inhibition, % at 12.3 µM; purified PLC-beta3, fluorogenic substrate fluorescence; AID 743261; shares compounds with PLC-gamma1 inh; in the data active means inhibition above about 11%
An asterisk follows results filed as active; . = no result shown. Unless noted, no stated cut-off is given here; in the data, active means inhibition above about 9.5%; inactive means the rest.

SMILES	proCasp3 act	PLC-gamma1 inh	PLC-beta3 inh	Arrestin-AP2 inh	HGIII-sPLA2 inh	proCasp7 act	PLCg1 ctr	PLCb3 confirm
O=C(NC1=NCCS1)c1ccc(Cl)c(S(=O)(=O)N2CCCC2)c1	3	1	2	45	-7	4	.	.
CN1OC[C@@H]2CN3C(=O)N(c4ccccc4)c4ccccc4[C@@H]3C[C@@H]21	.	0	-1	.	4	.	.	.
CN(Cc1ccccc1)C(=O)CN1C(=O)NC2(CCCCCCC2)C1=O	10	13*	0	26	1	0	1	5
O=C(NCCCCc1ccccc1)Nc1ccc(F)cc1	1	1	-9	-1	3	-2	.	.
O=C(NCC(c1ccc(F)cc1)N1CCOCC1)c1ccco1 (stereo not drawn)	-3	1	-5	-5	7	-2	.	.
CCCCn1c(=O)n(CC(=O)Nc2ccc(OC)c(Cl)c2)c(=O)c2c1nc(CO)n2CCC	2	9.7*	6	17	-15	18	13*	7
CC1=NN(c2ccc(Cl)cc2)C(=O)C1C(c1ccccc1O)c1c(C)[nH]n(-c2ccc(Cl)cc2)c1=O (stereo not drawn)	6	.	.	2	.	0	.	.
Cc1nn(-c2cc(C(F)(F)F)ccc2Cl)c2nc(C(F)(F)F)[nH]c(=O)c12	-9	4	12*	7	-3	-2	-2	-6
CC(=O)Nc1ccc(S(=O)(=O)N/N=C/c2ccc(C)s2)cc1	0	4	12*	3	-2	3	-4	1
CC1(C)CC(=O)C=C(c2ccc(Oc3ccccc3)cc2)C1	0	10*	1	-1	-4	5	-2	-2
Cc1cccc(Nc2nc(N)c([N+](=O)[O-])c(NCc3ccco3)n2)c1	2	14*	7	34	-32	-1	-2	-15
COC(=O)C1=C(C)N(Cc2cccc(C(F)(F)F)c2)C(=NCc2ccccc2C(F)(F)F)NC1c1cccc(F)c1 (stereo not drawn)	.	5	4	.	-14	.	.	.
CCc1nnn2c1Cn1c3ccccc3c(=O)n1[C@@H](C(C)C)C2	.	-9	-14	.	2	.	.	.
Cc1ccc(OCC(=O)Nc2sc3c(c2C#N)CC(C)(C)NC3(C)C)cc1	7	10*	-51	7	7	2	-3	2
O=C(O)c1ccc2c(c1)C(=O)/C(=C\c1ccco1)C2=O	-7	36*	5	11	1	-19	23*	-9
O=C(O)C1Nc2c(O)cccc2C2C=CCC12 (stereo not drawn)	1	18*	7	7	1	7	-3	-7
COc1ccc(CC(N)c2csc(Nc3ccccn3)n2)cc1 (stereo not drawn)	.	15*	9	.	5	.	0	2
COC(=O)C1(C(F)(F)F)C2C=CC(C2)N1S(=O)(=O)c1ccc(C)cc1 (stereo not drawn)	0	0	-4	-14	-2	8	.	.
CN(CC(=O)Nc1cccc(F)c1)C(=O)CCCc1cccs1	-1	13*	10	0	1	5	-1	0
Cc1cc(=O)n2nc(N3CCCC(C(=O)NCc4ccccc4Br)C3)sc2n1 (stereo not drawn)	1	12*	-7	8	1	-4	-3	1
COc1cc(CNc2ncnc3c2ncn3[C@H]2CN(Cc3cccc(C(F)(F)F)c3)C[C@@H](CO)O2)cc(OC)c1OC	.	9.6*	3	.	-37	.	-2	2
CCC(C)[C@H]1CNCCN1CC1(c2ccccc2)CC1 (stereo partly drawn)	9	8	14*	2	0	-4	-4	-6
CCC(C)[C@H]1CNCCN1CCc1cc(C(F)(F)F)cc(C(F)(F)F)c1 (stereo partly drawn)	3	11*	7	0	13	-2	-11	-4
COc1cc(C(=O)Nc2ccccc2N2CCOCC2)ccc1OCC(=O)N1CCOCC1	-1	0	-9	31	9	7	.	.
CCO/C(C)=N/Oc1cc(OC)cc(OC)c1	.	1	1	.	3	.	.	.
SMILES	proCasp3 act	PLC-gamma1 inh	PLC-beta3 inh	Arrestin-AP2 inh	HGIII-sPLA2 inh	proCasp7 act	PLCg1 ctr	PLCb3 confirm
Cc1cc(NC(=O)CCCC(=O)O)nc(C)n1	2	10*	5	-1	2	-2	-2	-1
COc1ccc(C(=O)NCC(C)(C)N2CCOCC2)cc1S(=O)(=O)NCc1ccc(Cl)cc1	.	12*	-10	9	17	.	-4	0
CCC1CCCCN1C(=O)N[C@@H](CCSC)C(=O)OC (stereo partly drawn)	-5	-1	3	6	3	1	.	.
CCOc1ccc(-c2nc(CSCC(=O)NC3CC3)c(C)o2)cc1	0	.	.	-2	.	1	.	.
Nc1ccc2nn(-c3cccc4ccccc34)nc2c1	5	-319	-383	24	-3	5	.	.
CCN1CCN(c2ccc(S(=O)(=O)N3CCOCC3)cc2NC(=O)CCC(C)C)CC1	-1	3	-3	26	-8	17	.	.
COC(c1ccccc1)c1nnc(CCC(=O)NC2CCCCC2)o1 (stereo not drawn)	6	1	1	-9	-2	18	.	.
S=C(NCCN1CCCCC1)Nc1ccccc1	10	10*	3	11	10	-4	-7	-3
COC(=O)c1ccccc1COc1cccn2c(N(C)Cc3cccs3)c(C)nc12	.	-9	-11	.	3	.	.	.
OCC[C@H]1C[C@@H](O)[C@H](O)[C@]2(CCc3ccccc3O2)O1	1	9	11*	36	8	3	-5	1
O=C(COC(=O)c1ccc(S(=O)(=O)NCc2ccco2)cc1)Nc1ccccc1OC(F)F	0	5	12*	2	-28	0	-6	-1
CCOc1ccc2nc(SCC(=O)NCc3ccc(S(N)(=O)=O)cc3)sc2c1	-3	-3	1	-11	-5	3	.	.
O=C(Nc1ncc2c(n1)CC(c1cccc(Cl)c1)CC2=O)c1ccco1 (stereo not drawn)	2	19*	-4	6	0	5	-7	-2
FC(F)(F)Oc1ccc(Cn2ccc3ccc(-c4ccc5ccn(Cc6ccccc6)c5c4)cc32)cc1	.	-46	-57	.	2	.	.	.
Cc1nn(C)cc1S(=O)(=O)N1CCN(Cc2ccc(F)cc2Cl)CC1	1	1	12*	0	0	0	-2	-2
Cc1ccc(NC(=O)OC[C@@H]2CSCCS(=O)(=O)N2)cc1	.	0	3	.	-2	.	.	.
